Converted amounts (≈) assume the structure as drawn. The source made the active and inactive calls. No cut-off for these calls is given here.
Legend:
[1] = Cytotoxicity against human HeLa cells assessed as reduction in cell viability by XTT assay; type: cell-based; settings: read-out: MCC50
How it was run: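 HeLa cells grown in DMEM with 10% FBS, penicillin and streptomycin at 37 °C, 5% CO2; 30 000 cells/well. XTT viability read at 450 and 650 nm. MCC50 (50% lysis) came from viability-versus-concentration curves. Two experiments, each in triplicate.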

[2] = molecular target: T1, Flavodoxin (Helicobacter pylori (strain ATCC 700392 / 26695) (Campylobacter pylori)) (UniProt O25776); experiment: Inhibition of flavodoxin in Helicobacter pylori SS1 assessed as reduction in bacterial growth measured after 48 hrs by resazurin staining-based microdilution method
T1 sequence (whole entry): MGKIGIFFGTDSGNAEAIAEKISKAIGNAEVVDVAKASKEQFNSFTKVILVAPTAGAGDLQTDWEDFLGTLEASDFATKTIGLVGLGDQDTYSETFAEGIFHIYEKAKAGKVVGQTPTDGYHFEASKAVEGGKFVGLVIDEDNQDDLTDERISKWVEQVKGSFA
How it was run: (§1)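 Broth microdilution in brain heart infusion with 4% FBS. Inoculum diluted to OD600 0.01. Two-fold dilutions from a DMSO stock cover 64–0.031 μg/mL, with DMSO ≤1% v/v. Incubated 48 h at 37 °C under microaerophilic conditions. MIC is the lowest concentration giving complete growth inhibition, read by resazurin colour change and confirmed by spotting on blood agar. Run twice in triplicate.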

[3] = molecular target: T1, Flavodoxin (Helicobacter pylori (strain ATCC 700392 / 26695) (Campylobacter pylori)); experiment: Inhibition of flavodoxin in Mnz-resistant Helicobacter pylori NCTC 11637 ATCC 43504 assessed as reduction in bacterial growth measured after 48 hrs by resazurin staining-based microdilution method; settings: Helicobacter pylori NCTC 11637 = CCUG 17874 = ATCC 43504; how it was run: as §1
[4] = molecular target: T1, Flavodoxin (Helicobacter pylori (strain ATCC 700392 / 26695) (Campylobacter pylori)); experiment: Inhibition of flavodoxin in Helicobacter pylori ATCC 700392 26695 assessed as reduction in bacterial growth measured after 48 hrs by resazurin staining-based microdilution method; settings: Helicobacter pylori 26695; how it was run: as §1
[5] = Therapeutic index, ratio of MCC50 for human HeLa cells to MIC for inhibition of flavodoxin in Helicobacter pylori SS1 assessed as reduction in bacterial growth; type: toxicity; settings: HeLa cells versus Helicobacter pylori SS1, read-out: TI
How it was run: (§2)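 TI is MCC50/MIC. For MCC50, HeLa cells (30 000/well, DMEM with 10% FBS) were exposed to compound at 25–1000 μM final. Viability by XTT at 450/650 nm; MCC50 is the concentration giving 50% lysis from viability curves. Run twice in triplicate.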

[6] = Therapeutic index, ratio of MCC50 for human HeLa cells to MIC for inhibition of flavodoxin in Mnz-resistant Helicobacter pylori NCTC 11637 ATCC 43504 assessed as reduction in bacterial growth; type: toxicity; settings: read-out: TI; how it was run: as §2
[7] = Therapeutic index, ratio of MCC50 for human HeLa cells to MIC for inhibition of flavodoxin in Helicobacter pylori ATCC 700392 26695 assessed as reduction in bacterial growth; type: toxicity; settings: HeLa cells versus Helicobacter pylori ATCC 700392 26695, read-out: TI; how it was run: as §2
[8] = Toxicity in NMRI mouse infected with Helicobacter pylori SS1 assessed as change in body weight at 0.1 to 1 mg/100g, po administered daily via gavage for 8 days starting from 1 week post-infection; type: organism-based; settings: in vivo
[9] = Toxicity in NMRI mouse infected with Helicobacter pylori SS1 assessed as change in appetite at 0.1 to 1 mg/100g, po administered daily via gavage for 8 days starting from 1 week post-infection; type: organism-based; settings: in vivo
[10] = Toxicity in NMRI mouse assessed as change in body weight at 0.1 to 1 mg/100g, po administered daily via gavage for 8 days; type: organism-based; settings: in vivo, 192 h
Helicobacter pylori [11] = experiment: Antibacterial activity against Helicobacter pylori SS1 infected in NMRI mouse assessed as reduction in gastric colonization at 0.1 to 1 mg/100g, po administered daily via gavage for 8 days starting from 1 week post-infection and measured 8 days post-last dose; type: functional, organism-based
How it was run: (§3)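 From day 8, compound given daily by oral gavage for 8 days in 100 μL of 5–10% DMSO/95–90% olive oil. Sacrificed day 24; stomach homogenate CFU/g counted after 5 days microaerophilic culture at 37 °C. Infected vehicle-treated controls; Mann-Whitney U and unpaired t tests, p ≤ 0.05.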

[12] = molecular target: T1, Flavodoxin (Helicobacter pylori (strain ATCC 700392 / 26695) (Campylobacter pylori)); experiment: Binding affinity to Helicobacter pylori flavodoxin by thermal upshift assay
[13] = molecular target: T1, Flavodoxin (Helicobacter pylori (strain ATCC 700392 / 26695) (Campylobacter pylori)); experiment: Binding affinity to Helicobacter pylori flavodoxin by isothermal titration calorimetric method
Escherichia coli = experiment: Effect on growth of Escherichia coli DH5[alpha] after 48 hrs by resazurin-dye based microdilution assay; type: organism-based
Staphylococcus aureus = experiment: Effect on growth of Staphylococcus aureus ATCC 1228 after 48 hrs by resazurin-dye based microdilution assay; type: organism-based
[14] = Toxicity in NMRI mouse infected with Helicobacter pylori SS1 assessed as change in body weight at 10 to 20 mg/100g, po administered daily via gavage for 8 days starting from 1 week post-infection; type: organism-based; settings: in vivo
How it was run: (§4)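 Female 6-week-old SPF NMRI mice infected orogastrically with Hp SS1 on days 1 and 3. Compound in 5–10% DMSO/olive oil (100 μL) given by daily oral gavage for 8 days from day 8. Body weight and appetite were monitored during treatment; infected controls received vehicle alone.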

[15] = Toxicity in NMRI mouse infected with Helicobacter pylori SS1 assessed as change in appetite at 10 to 20 mg/100g, po administered daily via gavage for 8 days starting from 1 week post-infection; type: organism-based; settings: in vivo; how it was run: as §4
[16] = Toxicity in NMRI mouse assessed as change in body weight at 10 to 20 mg/100g, po administered daily via gavage for 8 days; type: organism-based; settings: in vivo, 192 h
Helicobacter pylori [17] = experiment: Antibacterial activity against Helicobacter pylori SS1 infected in NMRI mouse assessed as bacterial eradication at 20 mg/100g, po administered daily via gavage for 8 days starting from 1 week post-infection and measured 8 days post-last dose; type: functional, organism-based
How it was run: as §3, with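 “Female 6-week-old SPF NMRI mice, 7 per condition, infected orogastrically on days 1 and 3 with 100 μL Hp SS1 (5 × 10^8 CFU/mL). From” for “From”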

Helicobacter pylori [18] = experiment: Antibacterial activity against Helicobacter pylori SS1 infected in NMRI mouse assessed as reduction in gastric colonization at 20 mg/100g, po administered daily via gavage for 8 days starting from 1 week post-infection and measured 8 days post-last dose; type: functional, organism-based
How it was run: as §3, with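 “Female 6-week-old SPF NMRI mice, 7 per condition, infected orogastrically on days 1 and 3 with 100 μL Hp SS1 (5 × 10^8 CFU/mL). From” for “From”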

Helicobacter pylori [19] = experiment: Antibacterial activity against Helicobacter pylori SS1 infected in NMRI mouse assessed as reduction in gastric colonization at 10 mg/100g, po administered daily via gavage for 8 days starting from 1 week post-infection and measured 8 days post-last dose; type: functional, organism-based
How it was run: (§5)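 Female 6-week-old SPF NMRI mice, seven per condition, infected orogastrically on days 1 and 3 with 100 μL Hp SS1 (5 × 10^8 CFU/mL). From day 8, 100 μL compound in 5–10% DMSO/95–90% olive oil by daily oral gavage for 8 days. Infected controls got vehicle. Killed day 24; stomach homogenates plated 5 days at 37 °C microaerophilic; CFU/g tissue versus control. Mann-Whitney U and unpaired t tests, p ≤ 0.05.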

Helicobacter pylori [20] = experiment: Antibacterial activity against Helicobacter pylori SS1 infected in NMRI mouse assessed as bacterial eradication at 10 mg/100g, po administered daily via gavage for 8 days starting from 1 week post-infection and measured 8 days post-last dose; type: functional, organism-based; how it was run: as §5

Row | SMILES | CC50 [1] [µM] | MIC [2] [µM] | MIC [3] [µM] | MIC [4] [µM] | selectivity ratio [5] | selectivity ratio [6] | selectivity ratio [7] | Activity [12] | Activity [13] | Activity (Escherichia coli) | Activity (Staphylococcus aureus) | Activity [14] | Activity [15] | Activity [16] | also measured
1 | O=[N+]([O-])/C=C/c1cc(C(F)(F)F)cc(C(F)(F)F)c1 | 15 | 1.8 (≈ 0.513 µg/mL) | 3.5 (≈ 0.998 µg/mL) | 1.8 (≈ 0.513 µg/mL) | 8.3 | 4.3 | 8.3 | Active | Active | Non-Toxic | Non-Toxic | – | – | – | Activity [8]: Non-Toxic; Activity [9]: Non-Toxic; Activity [10]: Non-Toxic; Activity (Helicobacter pylori [11]): inactive
2 | NCCc1cc(C(F)(F)F)cc(C(F)(F)F)c1 | > 500 | > 249 | 31 (≈ 7.97 µg/mL) | 31 (≈ 7.97 µg/mL) | – | > 16 | > 16 | Active | Active | Non-Toxic | Non-Toxic | Non-Toxic | Non-Toxic | Non-Toxic | Activity (Helicobacter pylori [17]): Active; Activity (Helicobacter pylori [18]): Active
3 | O/N=C1\Cc2cc(Cl)cc(Cl)c2OC1c1ccc(F)cc1 (stereo unspecified) | 117 | 12 (≈ 3.91 µg/mL) | 6.1 (≈ 1.99 µg/mL) | 6.1 (≈ 1.99 µg/mL) | 10 | 19 | 19 | Active | Active | Non-Toxic | Non-Toxic | Non-Toxic | Non-Toxic | Non-Toxic | Activity (Helicobacter pylori [19]): Active; Activity (Helicobacter pylori [20]): inactive

From ChEMBL document CHEMBL4364284, “Design, Synthesis, and Efficacy Testing of Nitroethylene- and 7-Nitrobenzoxadiazol-Based Flavodoxin Inhibitors against Helicobacter pylori Drug-Resistant Clinical Strains and in Helicobacter pylori-Infected Mice” (J Med Chem, 2019)
